The subject of data set [1] is A. baumannii ATCC 15308 ribosomes. Put plainly: Fluorescence polarization assay, 70S ribosome of A. baumannii. It counts as binding, Acinetobacter baumannii DSM 30008 / ATCC 15308. The note with it: RF1 added at equimolar quantities to the A. baumannii ribosome preparation. In outline:
(§1)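 70S ribosomes came from log-phase cultures (OD600 ~1): bead-mill lysis in HEPES buffer pH 7.6, DNase I/meropenem, clarification, then 165000 g for 17 h. Concentration by A260 (1 AU = 28 pmol/mL). In casein-blocked wells, ribosomes were twofold diluted in 23 steps (12 µmol/L–2.9 pmol/L) with Cf-labeled peptide added at 40 nmol/L, then incubated 90 min at 28 °C in the dark. Polarization read at ex485/em535. K_d came from a variable-slope dose-response fit of ≥2 triplicate experiments on different days.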

Data set [2] deals with ribosome of S. aureus DSM 6247. Put plainly: Fluorescence polarization assay, 70S ribosome of S. aureus. The note with it: S. aureus ribosome versus E. coli ribosome. The class given is binding, Staphylococcus aureus DSM 6247. In outline: as §1
For orientation: Polarisation of emitted light reports the rotation of a fluorescent probe.

The subject of data set [3] is E. coli BW25113. Put plainly: Antimicrobial activity. The note with it: broth micro dilution, 25 % MHB2, 7.5×10^6 cfu/mL, 37 °C, 20±2 h, triplicates. It counts as cell-based, Escherichia coli BW25113. In outline: (§2)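 Broth microdilution in 25% MHB2. Aqueous peptide stock (3 g/L) serially twofold diluted from 128 µg/mL in eight steps. Overnight 25% MHB2 cultures were diluted 30-fold, grown 4 h (37 °C, 200 rpm), and adjusted by McFarland to give a final 7.5×10^6 cfu/mL. Plates were incubated 20±2 h at 37 °C and OD595 read. MIC was the lowest concentration preventing visible growth. Triplicates.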

For data set [4], the system named is K. pneumoniae ATCC 10031. Kind of data set: Antimicrobial activity. The class given is cell-based, Klebsiella pneumoniae DSM 681 / ATCC 10031. The note with it: broth micro dilution, 25 % MHB2, 7.5×10^6 cfu/mL, 37 °C, 20±2 h, triplicates. In outline: as §2
Another data set deals with A. baumannii ATCC 15308. Kind of data set: Antimicrobial activity. The class given is cell-based, Acinetobacter baumannii DSM 30008 / ATCC 15308. The note with it: for MIC: broth micro dilution, 25 % MHB2, 7.5×10^6 cfu/mL, 37 °C, 20±2 h, triplicates. A digest of the protocol: as §2
In a further data set the test system is P. aeruginosa ATCC 27853. Put plainly: Antimicrobial activity. The class given is cell-based, Pseudomonas aeruginosa DSM 1117 / ATCC 27853. Conditions: broth micro dilution, 25 % MHB2, 7.5×10^6 cfu/mL, 37 °C, 20±2 h, triplicates. A digest of the protocol:
as §2

The subject of data set [5] is S. aureus DSM 6247. Put plainly: Antimicrobial activity. It counts as cell-based, Staphylococcus aureus DSM 6247. Conditions: broth micro dilution, 25 % MHB2, 7.5×10^6 cfu/mL, 37 °C, 20±2 h, triplicates. In outline: as §2
The subject of data set [6] is E. coli BW25113. Kind of data set: Bacterial uptake, peptide quantified by LC-MS. The class given is cell-based, Escherichia coli BW25113. The note with it: high cell counts, 30 min. A digest of the protocol: (§3)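 Cultures in 25% MHB2 were grown 4.0±0.25 h after 30-fold dilution, sized by OD600 (1.0 = 1.2×10^9 cfu/mL), pelleted and resuspended to 1.5×10^10 or 1.5×10^9 cfu/mL. Each was mixed 1:1 with medium containing 16 µg/mL peptide and shaken 30 min at 37 °C, with viable counts plated. Peptide in the supernatant (pellets also quantified) was measured by SPE then RP-HPLC-ESI-MS/MS MRM against a cell-free 8 µg/mL control and an on-plate calibration. Uptake was taken as the difference. Triplicate, repeated another day.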

The test system of data set [7] is K. pneumoniae ATCC 10031. Kind of data set: Bacterial uptake, peptide quantified by LC-MS. It counts as cell-based, Klebsiella pneumoniae DSM 681 / ATCC 10031. Conditions: high cell counts, 30 min. A digest of the protocol: as §3
Data set [8] has as its system S. aureus DSM 6247. Put plainly: Bacterial uptake, peptide quantified by LC-MS. The note with it: ∼7.5×10^9 cells/mL, 30 min, relative to cell-free medium, LC-MS MRM (Figure S3). The class given is cell-based, Staphylococcus aureus DSM 6247. A digest of the protocol: as §3
In data set [9] the test system is Gram‐negatives (E. coli, K. pneumoniae, A. baumannii, P. aeruginosa). Kind of data set: Bacterial uptake, values stated for the Gram-negatives together. The class given is cell-based. The note with it: 30 min. A digest of the protocol: as §3
The subject of the next data set is E. coli BL21AI. The note with it: E. coli BL21AI incubated with 4 mg/L peptide; cited from earlier work.
Where [10] appears, read: calculated from reduced quantity in supernatant.

Non-standard residues stand in square brackets, D forms with d. Residues, ends and D or L forms follow the SMILES beside them. *: point of attachment. Orn(α-tetramethylguanidino) = CN(C)C(=N[C@@H](CCCN)C(=O)*)N(C)C

As for `CC[C@H](C)[C@H](NC(=O)[C@H](Cc1ccc(O)cc1)NC(=O)[C@@H](NC(=O)[C@@H]1CCCN1C(=O)[C@H](CCCNC(=N)N)NC(=O)[C@H](CC(N)=O)NC(=O)[C@H](CC(N)=O)NC(=O)[C@H](CCCN)N=C(N(C)C)N(C)C)C(C)C)C(=O)N1CCC[C@H]1C(=O)N[C@@H](CCCNC(=N)N)C(=O)N1CCC[C@H]1C(=O)N[C@@H](CCCNC(=N)N)C(=O)N1CCC[C@H]1C(=O)N1CCC[C@H]1C(=O)N[C@@H](Cc1c[nH]cn1)C(=O)N1CCC[C@H]1C(=O)N[C@@H](CCCNC(=N)N)C(=O)N[C@@H](CC(C)C)C(=O)O` [Api137] ({Orn(α-tetramethylguanidino)}-NNRPVYIPRPRPPHPRL-OH), the “Effect of recombinant E. coli RF1 on K d” value in data set [1] is “did not affect”. In data set [2], the “K d, fold higher than for E. coli” value is 34 fold. For the same compound, the MIC is listed as 4 (1.8) mg/L in the data set with E. coli BW25113 [3]; 2 (0.9) mg/L in the data set with K. pneumoniae ATCC 10031 [4]; 128 (56) mg/L against A. baumannii ATCC 15308; >128 (>56) mg/L in the data set on P. aeruginosa ATCC 27853; >128 (>56) mg/L in the data set with S. aureus DSM 6247 [5]. In the data set with A. baumannii ATCC 15308 (MIC 4 μg/mL for E. coli and 128 μg/mL for A. baumannii), the “MIC, fold difference E. coli versus A. baumannii” value stood at 32 fold.
`CC[C@H](C)[C@H](NC(=O)[C@@H](CCCNC(=N)N)NC(=O)[C@H](CCCNC(=N)N)NC(=O)[C@@H]1CCCN1C(=O)[C@@H]1CCCN1C(=O)[C@H](CCCNC(=N)N)NC(=O)[C@@H]1CCCN1C(=O)[C@H](CCCNC(=N)N)NC(=O)[C@@H]1CCCN1C(=O)[C@H](CC(C)C)NC(=O)[C@H](Cc1ccc(O)cc1)NC(=O)[C@@H]1CCCN1C(=O)[C@@H]1CCCN1C(=O)[C@H](CCCCN)NC(=O)[C@H](CC(=O)O)NC(=O)[C@@H](N)C(C)C)C(=O)N[C@@H](Cc1ccc(O)cc1)C(=O)N[C@@H](CC(N)=O)C(=O)N[C@H](CCCNC(=N)N)C(N)=O` [Onc112] (H-VDKPPYLPRPRPPR[dR]IYN[dR]-NH2): the MIC is reported as 8 (3.4) mg/L against E. coli BW25113 [3]; 2 (0.8) mg/L against K. pneumoniae ATCC 10031 [4]; 32 (13.4) mg/L in the data set with A. baumannii ATCC 15308; 64 (26.8) mg/L in the data set on P. aeruginosa ATCC 27853; 64 (26.8) mg/L in the data set with S. aureus DSM 6247 [5]. The figures for the “Peptide per single cell, on average” value in the data set on E. coli BW25113 [6] and in the data set with K. pneumoniae ATCC 10031 [7] were 0.5 fg and 0.3 fg, respectively. The “Uptake (peptide amount)” value is recorded as 352 ng in the data set with E. coli BW25113 [6] and 208 ng in the data set on K. pneumoniae ATCC 10031 [7]. Further, the Uptake rate in the data set with E. coli BW25113 [6] (setting [10]) is listed as about 44%; in the data set on K. pneumoniae ATCC 10031 [7] (setting [10]), about 25%. In addition, in the data set with S. aureus DSM 6247 [8], the “Total quantities determined in supernatants and pellets” value was “around 110%”. Besides, the “Relative peptide quantity in culture supernatants” value in [9] (high cell counts ∼7.5×10^9 cells/mL, typical value, except for E. coli) was “around 75%”. The Uptake rates entry in data set [9] (low cell counts, Gram-negatives) is recorded as “below 20%”. Further, the Peptide per cell in the data set on E. coli BL21AI is listed as 0.2 fg/cell.
